How the values were obtained:
Assay type in all cases: ADME, organism-based
[1] = Drug level in pediatric patient cerebrospinal fluid with gram-negative bacterial infection assessed as Colistin level at 16 mg/kg/day, iv administered every 8 hrs for 51 days measured after 30 mins by LS/MS/MS analysis; parameters: route intravenous; conditions: human, in vivo, 0.5 h
Method in brief: (§1)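 Children (1 month to 14 years) received CMS in 30 to 50 ml normal saline by 20-min IV infusion every 8 h. CSF was taken from EVD systems alongside blood, after the end of infusion, and stored at −80°C. It was diluted 1:1 with serum, protein-precipitated, and analysed by LC-MS-MS for colistin A plus B against standards in pH 7.4 phosphate-buffered artificial-CSF Ringer with serum. Values are means of two days; course 1 was sampled once.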

Serum [2] = assay: Drug level in pediatric patient serum with gram-negative bacterial infection before initiation of 18 mg/kg/day, iv administered every 8 hrs for 42 days by LS/MS/MS analysis; parameters: route intravenous; conditions: human, in vivo
Method in brief: (§2)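 Trough sampling: blood was drawn immediately before the 20-min IV CMS infusion (every 8 h), and CSF was taken from EVD systems within 1 h before infusion. Samples were stored at −80°C and analysed by LC-MS-MS for colistin, and for CMS via acid hydrolysis with subtraction. CSF was diluted 1:1 with serum. Values are means of two days.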

[3] = Drug level in pediatric patient cerebrospinal fluid with gram-negative bacterial infection assessed as Colistin level at 18 mg/kg/day, iv administered every 8 hrs for 42 days measured after 30 mins by LS/MS/MS analysis; parameters: route intravenous; conditions: human, in vivo, 0.5 h; method in brief: as §1
Serum [4] = assay: Drug level in pediatric patient serum with gram-negative bacterial infection at 4.8 mg/kg/day, iv administered every 8 hrs for 7 days measured after 30 mins by LS/MS/MS analysis; parameters: route intravenous; conditions: human, in vivo, 0.5 h
Method in brief: (§3)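 Serum was taken 30 min after the end of the 20-min IV CMS infusion (every 8 h) and stored at −80°C. It underwent acid hydrolysis with 1 M H2SO4 for 15–20 min, neutralisation with 1 M NaOH, and precipitation with acetonitrile containing 0.1% TFA. LC-MS-MS colistin before hydrolysis was subtracted from colistin after hydrolysis to give CMS. Values are means of two days.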

[5] = Ratio of drug level in cerebrospinal fluid to Serum of pediatric patient with gram-negative bacterial infection assessed as Colistin level at 18 mg/kg/day, iv administered every 8 hrs for 42 days by LS/MS/MS analysis; parameters: route intravenous; conditions: human, csf
Method in brief: (§4)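 Percentages are the ratio of mean CSF concentration to mean serum concentration from paired samples. Blood was drawn immediately before and 30 min after the 20-min IV CMS infusion (every 8 h); CSF came from EVD systems concurrently. Both were measured by LC-MS-MS, for colistin directly and for CMS after acid hydrolysis. Pairs were repeated on two days.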

[6] = Drug level in pediatric patient cerebrospinal fluid with gram-negative bacterial infection at 10.4 mg/kg/day, iv administered every 8 hrs for 46 days measured after 30 mins by LS/MS/MS analysis; parameters: route intravenous; conditions: human, in vivo, 0.5 h
Method in brief: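 CMS was given by 20-min IV infusion in saline every 8 h, and CSF was taken from EVD systems after the end of infusion. The CSF–serum 1:1 mix was treated with 1 M H2SO4 for 15–20 min, then 1 M NaOH, then acetonitrile with 0.1% TFA. CMS was calculated as colistin after hydrolysis minus colistin before hydrolysis, by LC-MS-MS, with CMS controls of 0.25–18.5 μg/ml. Values are means of two days; course 1 was sampled once.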

Serum [7] = assay: Drug level in pediatric patient serum with gram-negative bacterial infection before initiation of 16 mg/kg/day, iv administered every 8 hrs for 93 days by LS/MS/MS analysis; parameters: route intravenous; conditions: human, in vivo; method in brief: as §2
Serum [8] = assay: Drug level in pediatric patient serum with gram-negative bacterial infection before initiation of 4.8 mg/kg/day, iv administered every 8 hrs for 7 days by LS/MS/MS analysis; parameters: route intravenous; conditions: human, in vivo; method in brief: as §2
[9] = Ratio of drug level in cerebrospinal fluid to Serum of pediatric patient with gram-negative bacterial infection at 4.8 mg/kg/day, iv administered every 8 hrs for 7 days by LS/MS/MS analysis; parameters: route intravenous; conditions: human, csf; method in brief: as §4
Serum [10] = assay: Drug level in pediatric patient serum with gram-negative bacterial infection at 16 mg/kg/day, iv administered every 8 hrs for 93 days measured after 30 mins by LS/MS/MS analysis; parameters: route intravenous; conditions: human, in vivo, 0.5 h; method in brief: as §3
Serum [11] = assay: Drug level in pediatric patient serum with gram-negative bacterial infection before initiation of 16 mg/kg/day, iv administered every 8 hrs for 51 days by LS/MS/MS analysis; parameters: route intravenous; conditions: human, in vivo; method in brief: as §2
Serum [12] = assay: Drug level in pediatric patient serum with gram-negative bacterial infection assessed as Colistin level at 4.8 mg/kg/day, iv administered every 8 hrs for 7 days measured after 30 mins by LS/MS/MS analysis; parameters: route intravenous; conditions: human, in vivo, 0.5 h
Method in brief: (§5)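 Blood was drawn 30 min after the end of the 20-min IV CMS infusion, given every 8 h. Serum was separated by centrifugation, stored at −80°C, and assayed by LC-MS-MS for colistin A plus B (interday CV <4.4%, accuracy within ±1.9%). Values are means of two sampling days; course 1 was sampled once.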

[13] = Ratio of drug level in cerebrospinal fluid to Serum of pediatric patient with gram-negative bacterial infection assessed as Colistin level at 4.8 mg/kg/day, iv administered every 8 hrs for 7 days by LS/MS/MS analysis; parameters: route intravenous; conditions: human, csf; method in brief: as §4
[14] = Ratio of drug level in cerebrospinal fluid to Serum of pediatric patient with gram-negative bacterial infection before initiation of 10.4 mg/kg/day, iv administered every 8 hrs for 46 days by LS/MS/MS analysis; parameters: route intravenous; conditions: human, csf; method in brief: as §4
[15] = Drug level in pediatric patient cerebrospinal fluid with gram-negative bacterial infection before initiation of 4.8 mg/kg/day, iv administered every 8 hrs for 7 days by LS/MS/MS analysis; parameters: route intravenous; conditions: human, in vivo; method in brief: as §2
[16] = Ratio of drug level in cerebrospinal fluid to Serum of pediatric patient with gram-negative bacterial infection at 16 mg/kg/day, iv administered every 8 hrs for 51 days by LS/MS/MS analysis; parameters: route intravenous; conditions: human, csf; method in brief: as §4
[17] = Ratio of drug level in cerebrospinal fluid to Serum of pediatric patient with gram-negative bacterial infection at 18 mg/kg/day, iv administered every 8 hrs for 42 days by LS/MS/MS analysis; parameters: route intravenous; conditions: human, csf; method in brief: as §4
Serum [18] = assay: Drug level in pediatric patient serum with gram-negative bacterial infection assessed as Colistin level at 16 mg/kg/day, iv administered every 8 hrs for 93 days measured after 30 mins by LS/MS/MS analysis; parameters: route intravenous; conditions: human, in vivo, 0.5 h; method in brief: as §5
[19] = Ratio of drug level in cerebrospinal fluid to Serum of pediatric patient with gram-negative bacterial infection before initiation of 18 mg/kg/day, iv administered every 8 hrs for 42 days by LS/MS/MS analysis; parameters: route intravenous; conditions: human, csf; method in brief: as §4
[20] = Ratio of drug level in cerebrospinal fluid to Serum of pediatric patient with gram-negative bacterial infection before initiation of 16 mg/kg/day, iv administered every 8 hrs for 51 days by LS/MS/MS analysis; parameters: route intravenous; conditions: human, csf; method in brief: as §4
[21] = Ratio of drug level in cerebrospinal fluid to Serum of pediatric patient with gram-negative bacterial infection assessed as Colistin level at16 mg/kg/day, iv administered every 8 hrs for 93 days by LS/MS/MS analysis; conditions: human, csf; method in brief: as §4
Serum [22] = assay: Drug level in pediatric patient serum with gram-negative bacterial infection assessed as Colistin level at 16 mg/kg/day, iv administered every 8 hrs for 51 days measured after 30 mins by LS/MS/MS analysis; parameters: route intravenous; conditions: human, in vivo, 0.5 h; method in brief: as §5
[23] = Ratio of drug level in cerebrospinal fluid to Serum of pediatric patient with gram-negative bacterial infection assessed as Colistin level at 16 mg/kg/day, iv administered every 8 hrs for 51 days by LS/MS/MS analysis; parameters: route intravenous; conditions: human, csf; method in brief: as §4

Drug uptake [1]: 0.11 µg/mL
Drug uptake (Serum [2]): 6.11 µg/mL
Drug uptake [3]: 0.07 µg/mL
Drug uptake (Serum [4]): 2.86 µg/mL
Ratio [5]: 3.2%
Drug uptake [6]: 0.02 µg/mL
Drug uptake (Serum [7]): 0.75 µg/mL
Drug uptake (Serum [8]): 0.28 µg/mL
Ratio [9]: 2%
Drug uptake (Serum [10]): 8.41 µg/mL
Drug uptake (Serum [11]): 0.93 µg/mL
Drug uptake (Serum [12]): 0.29 µg/mL
Ratio [13]: 19.3%
Ratio [14]: 3.1%
Drug uptake [15]: 0.06 µg/mL
Ratio [16]: 0.9%
Ratio [17]: 0.4%
Drug uptake (Serum [18]): 1.33 µg/mL
Ratio [19]: 0.6%
Ratio [20]: 9.9%
Ratio [21]: 34.8%
Drug uptake (Serum [22]): 1.6 µg/mL
Ratio [23]: 7.2%
Sequence: COLISTIN
